Results published in ChEMBL document CHEMBL5113464, “A multi-pronged evaluation of aldehyde-based tripeptidyl main protease inhibitors as SARS-CoV-2 antivirals” (Eur J Med Chem, 2022).

Assays:
SARS-CoV-2 [1] = assay: Antiviral activity against SARS-Cov2 USA-WA1/2020 infected in African green monkey Vero E6 cells assessed as viral plaque reduction measured after 3 days by plaque reduction neutralization test; format: functional, organism-based; conditions: Severe acute respiratory syndrome coronavirus 2, USA-WA1/2020, Vero C1008, 72 h
SARS-CoV-2 [2] = assay: Antiviral activity against SARS-Cov2 Beta infected in African green monkey Vero E6 cells assessed as viral plaque reduction measured after 3 days by plaque reduction neutralization test; format: functional, organism-based; conditions: Severe acute respiratory syndrome coronavirus 2, Beta, Vero C1008, 72 h
SARS-CoV-2 [3] = assay: Antiviral activity against SARS-Cov2 Delta infected in African green monkey Vero E6 cells assessed as viral plaque reduction measured after 3 days by plaque reduction neutralization test; format: functional, organism-based; conditions: Severe acute respiratory syndrome coronavirus 2, Delta, Vero C1008, 72 h
[4] = Cytotoxicity against HEK293T/17 cells by MTT assay; format: toxicity, cell-based; conditions: human
How it was run: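 MTT viability assay in 293T cells. CC50 is derived from cytotoxicity curves of compound concentration versus viability.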

[5] = target: T1, Replicase polyprotein 1ab (Severe acute respiratory syndrome coronavirus 2, UniProt P0DTD1); assay: Inhibition of eGFP fused SARS-CoV2 main protease transfected in HEK293T/17 cells incubated for 72 hrs by fluorescence based flow cytometry analysis; format: cell-based
[6] = target: T1, Replicase polyprotein 1ab; assay: Inhibition of His/SUMO tagged SARS-CoV2 main protease expressed in Escherichia coli BL21 (DE3) cells using Dabcyl-KTSAVLQSGFRKME-Edans as substrate preincubated for 30 mins followed by substrate addition and measured after 30 mins by fluorescence plate reader analysis

`CC(C)C[C@H](NC(=O)[C@@H](NC(=O)OCc1cccc(Cl)c1)[C@@H](C)OC(C)(C)C)C(=O)N[C@H](C=O)C[C@@H]1CCNC1=O` gave an EC50 (SARS-CoV-2 [1]) of 1900 nM, an EC50 (SARS-CoV-2 [2]) of 650 nM and an EC50 (SARS-CoV-2 [3]) of 1600 nM. For the same compound, the CC50 ([4]; hek293t/17) was 183000 nM.

In the case of `CC(C)(C)C[C@H](NC(=O)[C@@H](NC(=O)OCc1ccccc1)C(C)(C)C)C(=O)N[C@H](C=O)C[C@@H]1CCNC1=O`, the EC50 (SARS-CoV-2 [1]) is reported as greater than 5000 nM, the EC50 (SARS-CoV-2 [2]) is reported as 710 nM and the EC50 (SARS-CoV-2 [3]) is reported as 5000 nM. The CC50 ([4]; HEK293T/17 cells) was greater than 200000 nM.

In the case of `CC(C)[C@H](NC(=O)OCc1ccccc1)C(=O)N[C@@H](Cc1cccs1)C(=O)N[C@H](C=O)C[C@@H]1CCNC1=O`, the EC50 [5] is reported as “Nd(Insoluble)” and the IC50 [6] is reported as “Nd(Insoluble)”.

With `C[C@@H](OC(C)(C)C)[C@H](NC(=O)OCc1ccccc1)C(=O)N[C@@H](CC1CC1)C(=O)N[C@H](C=O)C[C@@H]1CCNC1=O` the EC50 (SARS-CoV-2 [1]) was 1200 nM, the EC50 (SARS-CoV-2 [2]) was 1800 nM and the EC50 (SARS-CoV-2 [3]) was 1100 nM. It also gave a CC50 ([4]; HEK293T/17 cells) greater than 200000 nM.

Work on `CC(C)[C@H](NC(=O)OCc1cccc(Cl)c1)C(=O)N[C@@H](CC1CCCCC1)C(=O)N[C@H](C=O)C[C@@H]1CCNC1=O` yielded an EC50 (SARS-CoV-2 [1]) greater than 5000 nM, an EC50 (SARS-CoV-2 [2]) greater than 5000 nM and an EC50 (SARS-CoV-2 [3]) of 3200 nM. The CC50 ([4]; hek293t/17) was 114000 nM.

For `CC(OC(C)(C)C)[C@H](NC(=O)OCc1ccccc1)C(=O)N[C@@H](CC1CCCCC1)C(=O)N[C@H](C=O)C[C@@H]1CCNC1=O` (single isomer, unassigned), the CC50 ([4]; hek293t/17) was 109000 nM.

With `C[C@@H](OC(C)(C)C)[C@H](NC(=O)OCc1ccccc1)C(=O)N[C@@H](CC(C)(C)C)C(=O)N[C@H](C=O)C[C@@H]1CCNC1=O` the EC50 (SARS-CoV-2 [1]) was 1200 nM, the EC50 (SARS-CoV-2 [2]) was 1200 nM and the EC50 (SARS-CoV-2 [3]) was 580 nM. The CC50 ([4]; HEK293T/17 cells) was greater than 200000 nM.

In the case of `C[C@@H](OC(C)(C)C)[C@H](NC(=O)OCc1cccc(Cl)c1)C(=O)N[C@@H](CC1CCCCC1)C(=O)N[C@H](C=O)C[C@@H]1CCNC1=O`, the EC50 (SARS-CoV-2 [1]) is reported as 2200 nM, the EC50 (SARS-CoV-2 [2]) is reported as 1600 nM and the EC50 (SARS-CoV-2 [3]) is reported as 870 nM. It also gave a CC50 ([4]; hek293t/17) of 130000 nM.
